TLR9-MyD88 inh: TLR9-MyD88 interaction inhibition | Q9NR96+Q99836 | CHO BLA complementation TLR9-MyD88, CCF4 FRET ratio | inhibition, % at 4.98 µM | 0.21% of 340,000 active;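 active means inhibition above the mean over all tested compounds plus 3 SD, cut at about 21% in these data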
NOD2 RIPK2 PPI: NOD2-RIPK2 protein interaction inhibition. CHO BLA complementation NOD2-RIPK2, CCF4 ratio. inhibition, % at 4.98 µM. 0.38% of 360,000 active; in the data active means inhibition above about 21%
Target sequence (O43353 whole entry, looked up): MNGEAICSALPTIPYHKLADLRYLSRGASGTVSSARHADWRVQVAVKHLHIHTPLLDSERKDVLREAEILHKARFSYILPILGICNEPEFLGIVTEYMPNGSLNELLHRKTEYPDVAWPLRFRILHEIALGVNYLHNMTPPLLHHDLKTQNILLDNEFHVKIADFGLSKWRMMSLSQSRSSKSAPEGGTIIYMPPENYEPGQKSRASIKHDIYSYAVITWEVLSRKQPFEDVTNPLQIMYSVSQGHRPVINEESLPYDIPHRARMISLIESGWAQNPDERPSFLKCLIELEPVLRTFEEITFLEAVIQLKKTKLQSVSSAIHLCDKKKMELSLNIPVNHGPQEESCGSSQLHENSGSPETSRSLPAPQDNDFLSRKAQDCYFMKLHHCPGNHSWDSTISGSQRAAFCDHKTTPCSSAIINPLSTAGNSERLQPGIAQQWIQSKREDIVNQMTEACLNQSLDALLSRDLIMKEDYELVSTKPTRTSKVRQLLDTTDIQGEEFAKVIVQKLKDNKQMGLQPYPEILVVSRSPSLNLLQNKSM
SR-BI uptake up: SR-BI HDL lipid transfer activation | CHO ldlA[mSR-BI] cells, DiI-HDL uptake fluorescence, 3 h; 100 = double the neutral-control signal | activation, % at 12.5 µM | 0.096% of 320,000 active | AID 504775;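 active means mean replicate activation of at least 60% and every replicate at or above 60%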
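System: LDL receptor-deficient CHO ldlA cells overexpressing murine SR-BI | Timing: 3 h uptake period with compound, 37 °C | Medium: HEPES-buffered (25 mM, pH 7.4) F12 plus 0.5% BSA | Dosing: Single-point compound dose | Signal: Bottom-read fluorescence, 550/595 nm | Read-out: Retained DiI signal reflecting DiI-HDL uptake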
TLR4-MyD88 BLA: TLR4-MyD88 interaction inhibition in cells; O00206+Q99836; HeLa CL3-4 TLR4/MyD88 BLA complementation, FRET ratio; inhibition, % at 8.4 µM; 0.18% of 200,000 active; AID 861; in the data active means inhibition above about 25%
SR-BI HDL uptake: blocks mouse SR-BI lipid uptake from DiI-HDL. Q61009. ldlA[mSR-BI] CHO cells, DiI-HDL uptake fluorescence, 3 h. inhibition, % at 12.5 µM. 0.96% of 320,000 active. AID 488896;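 active means mean replicate inhibition of at least 70% and a set share of replicates each scoring 70 or more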
Hep lipid drop: hepatic lipid droplet formation modulation; AML12 mouse hepatocytes, oleate lipid droplets, BODIPY imaging; inhibition, % at 6.5 µM; 0.4% of 240,000 active;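 active means lipid droplet intensity inhibited by at least 50%, with more than 500 cells counted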
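Assay system: AML12 hepatocytes (mouse); Probe or stimulus: oleic acid at 100 µM to induce lipid droplet formation; Dosing: compound at 6.5 µM only; Schedule: compound with oleate, overnight; Detection: fluorescence imaging, 20x objective, two fields per well; Measure: % inhibition of lipid droplet signal.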
TLR9-MyD88 cf: TLR9-MyD88 interaction inhibition, confirmation; shares compounds with TLR9-MyD88 inh; inhibition, % at 4.98 µM; 51% of 680 active; CHO TLR9/MyD88 BLA complementation, CCF4 FRET ratio;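 active means mean inhibition across three repeats above about 21% taken from the earlier screen, limit read from the data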;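 further: blue over green emission ratio reports constitutive TLR9 MyD88 association via BLA complementation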
BLA counter-1: counter-screen for TLR9-MyD88 inhibitors: non-selective beta-lactamase inhibitors. shares compounds with TLR9-MyD88 inh. CHO-BLA cells, CCF4 FRET ratio, BLA reporter. 7% of 680 active. inhibition, % at 4.98 µM. AID 540251;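 active means mean inhibition above a 50% cutoff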;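 further: counterscreen of TLR9-MyD88 hits on CMV-driven BLA in CHO-K1 cells; higher means less blue over green ratio so more BLA blockade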
TLR9 CHO cytotox: counter-screen for TLR9-MyD88 inhibitors: cytotoxicity in CHO cells; inhibition, % at 4.98 µM; shares compounds with TLR9-MyD88 inh; AID 588336; 39% of 680 active; luminescence; in the data active means inhibition above about 11%
NOD2-RIPK2 conf: NOD2-RIPK2 interaction inhibition confirmed. inhibition, % at 4.98 µM. shares compounds with NOD2 RIPK2 PPI. 70% of 1,200 active. CHO cells, NOD2-RIPK2 BLA complementation, CCF4 FRET. AID 624370;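 active means mean inhibition across replicates above a set limit taken from the earlier primary screen, cut at about 21% in these data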
BLA counter-2: counter-screen for NOD2-RIPK2 interaction inhibitors: BLA reporter; shares compounds with NOD2 RIPK2 PPI; AID 624371; CHO BLA reporter, CCF4 FRET ratio, counterscreen; inhibition, % at 4.98 µM; 57% of 1,200 active;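 active means mean inhibition above the low-control mean inhibition plus three low-control SD, cut at about 11% in these data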
Large screens that a line does not name were inactive (follow-up assays come after a bar, where shown). In the library only some 1.6% were active in any assay of this set; here they are far more common.

CCCCCNC(=O)C(c1ccccc1)n1c(=O)c(-c2cc3ccccc3[nH]2)nc2ccccc21 (stereo unspecified)	NOD2 RIPK2 PPI 46 (no result: TLR9-MyD88 inh, SR-BI uptake up, TLR4-MyD88 BLA, SR-BI HDL uptake, Hep lipid drop) | NOD2-RIPK2 conf 40 | BLA counter-2 64
COc1ccc2sc(-c3ccccc3OC)c(-c3ccc(SC)cc3)c2c1	none (no result: TLR9-MyD88 inh, SR-BI uptake up, TLR4-MyD88 BLA, SR-BI HDL uptake, Hep lipid drop)
CC(=O)Nc1ccc(NC(=O)c2nc(S(=O)(=O)Cc3cccc(C)c3)ncc2Cl)cc1	TLR9-MyD88 inh 27, NOD2 RIPK2 PPI 82 (no result: TLR4-MyD88 BLA) | TLR9-MyD88 cf 44 | BLA counter-1 inactive | TLR9 CHO cytotox 97 | NOD2-RIPK2 conf 81 | BLA counter-2 44
Cc1ccc(C(=O)/C=C/c2cn(CN3CCN(C)CC3)c3ccccc23)cc1	NOD2 RIPK2 PPI 24 | NOD2-RIPK2 conf 26 | BLA counter-2 38
Cc1ccccc1N1CCN(C(=S)c2ccccc2)CC1	NOD2 RIPK2 PPI 24 | NOD2-RIPK2 conf inactive | BLA counter-2 inactive
CCOCCCNC(=O)/C(C#N)=C/c1ccc([N+](=O)[O-])o1	NOD2 RIPK2 PPI 26 | NOD2-RIPK2 conf 54 | BLA counter-2 27
CCn1ncc(/C=N\NC(=O)c2ccc3c(c2)c(C)c(C)n3Cc2ccccc2)c1C	none
CCCOc1cc(N(CC)CC)ccc1/C=C(/C#N)c1nc2ccc(C)cc2[nH]1	TLR9-MyD88 inh 21, NOD2 RIPK2 PPI 34, SR-BI HDL uptake 89 (no result: Hep lipid drop) | TLR9-MyD88 cf inactive | BLA counter-1 inactive | TLR9 CHO cytotox inactive | NOD2-RIPK2 conf 35 | BLA counter-2 36
CCc1ccc(NC(=O)c2nc(S(=O)(=O)Cc3ccccc3)ncc2Cl)cc1	TLR9-MyD88 inh 47, NOD2 RIPK2 PPI 96 (no result: TLR4-MyD88 BLA) | TLR9-MyD88 cf 50 | BLA counter-1 inactive | TLR9 CHO cytotox 98 | NOD2-RIPK2 conf 94 | BLA counter-2 40
NS(=O)(=O)c1ccc(Nc2nc(-c3cccc([N+](=O)[O-])c3)cs2)cc1	none
CC1=C(C(=O)N(C)C)CC(CC(=O)NC2CCCCC2)C(=O)N1Cc1ccc(F)cc1 (stereo unspecified)	none (no result: TLR9-MyD88 inh, SR-BI uptake up, TLR4-MyD88 BLA, SR-BI HDL uptake, Hep lipid drop)
COc1cc(/C=N/NC(=O)c2cc(-c3ccccc3)nc3ccccc23)ccc1O	none (no result: TLR4-MyD88 BLA)
Cc1cccc(C)c1NCc1nnc(SCC(=O)Nc2nc(-c3ccccc3)cs2)n1-c1ccccc1	none
O=c1nc2c(O)cccn2c2c1c(=O)[nH]c1ccccc12	TLR9-MyD88 inh 22, NOD2 RIPK2 PPI 29 | TLR9-MyD88 cf inactive | BLA counter-1 inactive | TLR9 CHO cytotox inactive | NOD2-RIPK2 conf 33 | BLA counter-2 27
O=C(NCc1ccccc1C(F)(F)F)c1cccc2c1C(=O)c1ccc(N3CCC(N4CCCCC4)CC3)cc1S2(=O)=O	TLR9-MyD88 inh 30, NOD2 RIPK2 PPI 68 (no result: SR-BI uptake up, TLR4-MyD88 BLA, SR-BI HDL uptake, Hep lipid drop) | TLR9-MyD88 cf 30 | BLA counter-1 inactive | TLR9 CHO cytotox inactive | NOD2-RIPK2 conf 73 | BLA counter-2 70

Source: PubChem BioAssay
